Results reported in ChEMBL document CHEMBL2040765, “Synthesis and anticancer activity of a series of norcantharidin analogues” (2012).

Key:
Type in all cases: functional
A2780 = assay: Growth inhibition of human A2780 cells at 100 uM after 72 hrs y MTT assay
Procedure, shortened: (§1)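 Log-phase cells in supplemented DMEM (10% FBS, 4 mM glutamine, antibiotics; 37 °C, 5% CO2) were plated in duplicate at 2500–4000 cells/well. Compound was added 24 h later at a fixed 100 µM, from 40 mM DMSO stocks. After 72 h, MTT absorbance was read at 540 nm and expressed as percent growth inhibition; 100% means total inhibition.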

NCI-H460 = assay: Growth inhibition of human H460 cells at 100 uM after 72 hrs y MTT assay; procedure, shortened: as §1
MCF7 = assay: Growth inhibition of human MCF7 cells at 100 uM after 72 hrs y MTT assay; details: Homo sapiens, MCF7, 72 h; read-out: GI; procedure, shortened: as §1
DU-145 = assay: Growth inhibition of human DU145 cells at 100 uM after 72 hrs y MTT assay; procedure, shortened: as §1
A-431 = assay: Growth inhibition of human A431 cells at 100 uM after 72 hrs y MTT assay; procedure, shortened: as §1
SW480 = assay: Growth inhibition of human SW480 cells at 100 uM after 72 hrs y MTT assay; details: Homo sapiens, SW480, 72 h; read-out: GI; procedure, shortened: as §1
[1] = Growth inhibition of human BE(2)-C cells at 100 uM after 72 hrs y MTT assay; details: Homo sapiens, BE(2)-C, 72 h; read-out: GI; procedure, shortened: as §1
[2] = Growth inhibition of human SJ-G2 cells at 100 uM after 72 hrs y MTT assay; details: Homo sapiens, SJ-G2, 72 h; read-out: GI; procedure, shortened: as §1
HT-29 = assay: Growth inhibition of human HT-29 cells at 100 uM after 72 hrs y MTT assay; details: Homo sapiens, HT-29, 72 h; read-out: GI; procedure, shortened: as §1

| Compound | inhibition of growth at 100 µM (A2780; Homo sapiens, A2780, 72 h, read-out: GI) [%] | inhibition of growth at 100 µM (NCI-H460; Homo sapiens, NCI-H460, 72 h, read-out: GI) [%] | inhibition of growth at 100 µM (MCF7) [%] | inhibition of growth at 100 µM (DU-145; Homo sapiens, DU-145, 72 h, read-out: GI) [%] | inhibition of growth at 100 µM (A-431; Homo sapiens, A-431, 72 h, read-out: GI) [%] | inhibition of growth at 100 µM (SW480) [%] | inhibition of growth at 100 µM [1] [%] | inhibition of growth at 100 µM [2] [%] | inhibition of growth at 100 µM (HT-29) [%] | growth inhibition (GI) (A2780) [%] | growth inhibition (GI) (NCI-H460) [%] | growth inhibition (GI) (DU-145) [%] | growth inhibition (GI) (A-431) [%] |
| --- | --- | --- | --- | --- | --- | --- | --- | --- | --- | --- | --- | --- | --- |
| CC1OC1CO[C@@H]1OC(=O)[C@H]2[C@@H]1[C@@H]1CC[C@H]2O1 (stereo partly drawn) | 26 | 9 | 27 | 17 | 18 | 17 | 23 | 80 | 70 |  |  |  |  |
| O=C1O[C@H](OCC2CO2)[C@@H]2[C@H]1[C@H]1CC[C@@H]2O1 (stereo in doubt; 20) |  |  | 43 |  |  | 16 | 42 | 59 | 52 | 83 | 7 | 21 | 18 |
